Laboratory results as given in ChEMBL document CHEMBL4033789, “Discovery of a New Four-Leaf Clover-Like Ligand as a Potent c-MYC Transcription Inhibitor Specifically Targeting the Promoter G-Quadruplex” (J Med Chem, 2018).
Active and inactive are the calls of the source. The calls are words filed in the database; no cut-off is given here.

Assays:
SiHa [1] = experiment: Induction of apoptosis in human SiHa cells after 24 hrs by Annexin V-FITC/propidium iodide-staining based flow cytometric analysis; assay type: functional, cell-based
[2] = Stabilization of c-Myc mutant promoter DNA (unknown origin) transfected in human SiHa cells assessed as reduction in gene transcription at 1.25 to 2.5 uM after 24 hrs by dual-luciferase reporter gene assay; assay type: cell-based
Method in brief: (§1)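 SiHa cells transfected with psiCHECK2 carrying wild-type or mutant c-MYC promoter driving Renilla luciferase, firefly luciferase on same plasmid; compound added 4 h post-transfection, incubated further at 37 °C; Renilla signal normalized to firefly; three repeats, mean ± SEM.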

SiHa [3] = experiment: Induction of cell cycle arrest in human SiHa cells assessed as upregulation of p15 protein levels after 24 hrs by Western blot analysis; assay type: functional, cell-based
Method in brief: (§2)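 SiHa cells (2.0×10^5 per well) treated 24 h, lysed at 4 °C for 30 min, supernatant cleared at 15,000 rpm; protein measured by BCA, 30 µg resolved on 10% SDS-PAGE, transferred to nitrocellulose, blocked in 5% milk/TBS-Tween 1 h, primary antibodies overnight at 4 °C, HRP secondaries 2 h at room temperature.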

SiHa [4] = experiment: Antitumor activity against human SiHa cells xenografted in nude BALB/c mouse assessed as tumor growth inhibition at 5 to 20 mg,kg, ip administered every other day for 24 days; assay type: functional, organism-based; details: TDE = time-dependent effect
Method in brief: (§3)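 BALB/c nude mice (5 weeks old) given 1×10^7 SiHa cells subcutaneously in right flank; at ~50 mm3 tumor volume, randomized (10 per group) and dosed intraperitoneally every other day for 24 days; controls got equal-volume saline. Caliper volume as 1/2 × length × width2; tumors weighed at end; inhibition rate = (1 − mean treated tumor weight/mean control tumor weight) × 100%.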

[5] = Binding affinity to 1 uM PDGFA promoter G-quadruplex DNA (unknown origin) at 1 uM after 1 min by fluorescence spectroscopic analysis; assay type: ADME
Method in brief: (§4)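 Fluorescence emission spectra of 1 µM compound mixed with 1 µM pre-annealed oligonucleotide (G-quadruplexes folded in 100 mM KCl by heating to 95 °C for 5 min, slow cooling), in Tris-HCl buffer.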

Homo sapiens [6] = species: Homo sapiens; experiment: Stabilization of c-Myc promoter G-quadruplex DNA in human Raji cells assessed as downregulation of exon 2 transcriptional level after 6 hrs by RT-PCR analysis; assay type: cell-based
Method in brief: (§5)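 RAJI and CA46 cells treated 6 h over a concentration range; total RNA reverse-transcribed (oligo dT18, M-MLV, 42 °C 1 h then 85 °C 5 min); exon 1 and exon 2 amplified by real-time PCR with exon-specific primers, products run on 1% agarose gel; three repeats.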

SiHa [7] = experiment: Antiproliferative activity against human SiHa cells assessed as reduction in colony formation at 0.5 uM measured on day 8 by crystal violet-staining based assay; assay type: functional, cell-based
Method in brief: (§6)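 Cells seeded at 300 per well in six-well plates, exposed to compound at 37 °C, 5% CO2, with drug-containing medium replaced every 2 days; after 8 days of culture, colonies fixed with methanol and stained with crystal violet.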

[8] = Binding affinity to 1 uM C-KIT1 promoter G-quadruplex DNA (unknown origin) at 1 uM after 1 min by fluorescence spectroscopic analysis; assay type: ADME; method in brief: as §4
Homo sapiens [9] = species: Homo sapiens; experiment: Stabilization of c-Myc promoter G-quadruplex DNA in human Raji cells assessed as downregulation of exon 1 transcriptional level after 6 hrs by RT-PCR analysis; assay type: cell-based; method in brief: as §5
[10] = Stabilization of wild type c-Myc promoter G-quadruplex DNA (unknown origin) transfected in human SiHa cells co-expressing psiCHECK2 luciferase plasmid assessed as inhibition of gene transcription at 1.25 to 2.5 uM after 48 hrs by dual-luciferase reporter gene assay; assay type: cell-based; method in brief: as §1
[11] = Binding affinity to KRAS promoter G-quadruplex DNA (unknown origin) after 1 min by fluorescence titration method; assay type: ADME
Method in brief: (§7)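 Oligonucleotide stock added stepwise to fixed-concentration compound in 10 mM Tris-HCl pH 7.2, 100 mM KCl; equilibrated ≥1 min after each addition, emission read with excitation at 350 nm. KD from fitting titration data to the Benesi–Hildebrand equation; 1:1 stoichiometry checked by Job plot.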

[12] = Binding affinity to 1 uM c-MYC promoter G-quadruplex pu22 DNA (unknown origin) at 1 uM after 1 min by fluorescence spectroscopic analysis; method in brief: as §4
SiHa [13] = experiment: Induction of cell cycle arrest in human SiHa cells assessed as downregulation of CDK6 protein levels after 24 hrs by Western blot analysis; assay type: functional, cell-based; method in brief: as §2
BJ [14] = experiment: Antiproliferative activity against human BJ cells assessed as reduction in colony formation at 0.5 uM measured on day 8 by crystal violet-staining based assay; assay type: cell-based; method in brief: as §6
SiHa [15] = experiment: Antitumor activity against human SiHa cells xenografted in nude BALB/c mouse assessed as tumor growth inhibition at 10 mg,kg, ip administered every other day for 24 days; assay type: functional; method in brief: as §3
Homo sapiens [16] = species: Homo sapiens; experiment: Stabilization of c-Myc promoter G-quadruplex DNA in human CA46 cells assessed as effect on exon 2 transcriptional level at 1.25 to 5 uM after 6 hrs by RT-PCR analysis; assay type: cell-based; method in brief: as §5
[17] = Stabilization of PDGFA G-quadruplex DNA in human SiHa cells assessed as effect on PDGFA mRNA level at 1.25 to 5 uM fter 6 hrs by RT-PCR method; assay type: ADME, cell-based
Method in brief: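 SiHa cells (2.0×10^5 per well) treated 6 h; total RNA (2 µg) reverse-transcribed with oligo dT18 and M-MLV at 42 °C for 1 h, 85 °C for 5 min; PCR: 95 °C 5 min, then 30 cycles of 95 °C 30 s, 58 °C 30 s, 72 °C 40 s; products checked on agarose gel.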

SiHa [18] = experiment: Induction of apoptosis in human SiHa cells assessed as late apoptotic cells at 5 uM after 24 hrs by Annexin V-FITC/propidium iodide-staining based flow cytometric analysis; assay type: functional
HeLa = experiment: Cytotoxicity against human HeLa cells assessed as reduction in cell viability after 24 hrs by MTT assay; assay type: functional, cell-based
Method in brief: (§8)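 Cells seeded at 5.0×10^3 per well, exposed to compound for 24 h; MTT (2.5 mg/mL) added for 4 h, formazan dissolved in DMSO, OD read at 570 nm. Triplicate; IC50 from curves of mean OD against concentration.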

U2OS = experiment: Cytotoxicity against human U2OS cells assessed as reduction in cell viability after 24 hrs by MTT assay; assay type: functional, cell-based; method in brief: as §8
[19] = Binding affinity to c-KIT1 promoter G-quadruplex DNA (unknown origin) after 1 min by fluorescence titration method; assay type: ADME; method in brief: as §7
[20] = Stabilization of c-Myc promoter pu22 G-quadruplex DNA (unknown origin) assessed as change in melting temperature at 15 uM by circular dichroism spectroscopic assay
Method in brief: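 CD melting of 3 µM annealed G-quadruplex with or without 15 µM ligand in 10 mM Tris-HCl pH 7.2 with 2 mM KCl (50 mM KCl for htg22 and HRAS); read every 5 °C over 25–95 °C, heating 1 °C/min.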

BJ [21] = experiment: Cytotoxicity against human BJ cells assessed as cell growth inhibition at 1.2 to 3 uM after 130 hrs by RTCA assay; assay type: cell-based
Method in brief: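 Cells seeded at 2000 per well on impedance plates, settled 20 min at room temperature, profiled 24 h; medium then replaced with compound-containing medium and cells monitored to 130 h total. Cell index normalized to 1.0 at the time point just before compound addition.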

A-375 = experiment: Cytotoxicity against human A375 cells assessed as reduction in cell viability after 24 hrs by MTT assay; assay type: functional, cell-based; details: A-375, 24 h; method in brief: as §8

- Activity [5]: Not Active
- Activity [8]: Not Active
- Kd [11]: 1000 nM
- Activity [12]: Active
- Activity [17]: Not Active
- Kd [19]: 800 nM
- ΔTm [20]: 20 °C
Compound: CCn1c2ccccc2c2cc(-c3nc(-c4ccc(N5CCN(C)CC5)cc4)c(-c4ccc(N5CCN(C)CC5)cc4)n3-c3ccc(OC)cc3)ccc21
- Activity (SiHa [1]): Dose-dependent effect
- Activity [2]: inactive
- Activity (SiHa [3]): Dose-dependent effect
- TGI (SiHa [4]): Tde
- Activity (Homo sapiens [6]): Dose-dependent effect
- Activity (SiHa [7]): Active
- Activity (Homo sapiens [9]): Dose-dependent effect
- inhibition [10]: Active
- Activity (SiHa [13]): Dose-dependent effect
- Activity (BJ [14]): Non-Toxic
- TGI (SiHa [15]): 64%
- Activity (Homo sapiens [16]): inactive
- Activity (SiHa [18]): 52%
- IC50 (HeLa): 2100 nM
- IC50 (U2OS): 6.8 µM
- growth inhibition (GI) (BJ [21]): Non-Toxic
- IC50 (A-375): 4.2 µM
